This note sets out measurements from ChEMBL document CHEMBL1136745 (J Med Chem, 2003).

One may read the IC50 as the point on the concentration scale where inhibition reaches its midpoint. The term Emax denotes the size of the effect at its maximum, as opposed to the concentration needed. In general, EC50 refers to the midpoint of the concentration-response curve. Broadly, the inhibition is the share of the control response that was lost under treatment.

Values after ≈ are worked out from the molar mass of the structure shown.

The nature of data set [1]: Solubility in 0.05 M Tris-HCl buffer, pH 7.4. It counts as physicochemical. To be noted: read-out: S. A digest of the protocol:
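Excess compound shaken 3 h in 0.05 M Tris-HCl pH 7.4, centrifuged 10000g for 3 min, concentration read at 350 nm.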

The target of data set [2] is Nicotinic acetylcholine receptor alpha1/beta1/gamma/delta (Mus musculus, UniProt P02716+P04756+P04760+P09690). Briefly: Inhibition of recombinant embryonic mouse muscle Nicotinic Acetylcholine Receptor (3 oocytes). It counts as cell-based, Oocyte. In short, it runs like this:
(§1)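 Torpedo or embryonic mouse muscle nAChRs in Xenopus oocytes, two-electrode clamp at -70 mV, 20–22 °C, low-Ca ND-96 (0.3 mM CaCl2) without propylene glycol; drug coapplied 5 s with 10 μM acetylcholine after stable response; fit to single-site inhibition equation; reversibility after 5 min wash.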

Data set [3] can be described thus: The octanol/water partition coefficient of [3H]azietomidate. Format: physicochemical. In short, it runs like this:
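Octanol/water two-phase mixture shaken in amber vial, settled 12 h, radiolabel partition measured.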

The target of data set [4] is T1, GABA-A receptor; alpha-1/beta-2/gamma-2 (Homo sapiens) (UniProt P14867+P47870+P18507). Briefly: Maximum activation of Gamma-aminobutyric acid A receptor in the absence of GABA compared to 1 mM GABA. It counts as functional. A digest of the protocol: (§2)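 Oocytes expressing GABA_A receptors, two-electrode clamp at -50 mV, 20–22 °C, ND-96 pH 7.6; drug applied without GABA, stocks in 35% propylene glycol (superfusate ≤170 mM). […] Washout up to 15 min.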

Data set [5] has as its target T1, GABA-A receptor; alpha-1/beta-2/gamma-2 (Homo sapiens). In words: Hill coefficient for enhancement of currents elicited by GABA at EC5 (6-12 uM). Format: functional.
Data set [6] has the same target. Briefly: Maximum response for enhancement of currents elicited by GABA at EC5 (6-12 uM). It counts as functional.
Data set [7] in a line: Anesthetic potency, Concentration for loss of righting reflexes (LORR) in Rana temporaria. Format: functional, frog.
The target of data set [8] is T1, GABA-A receptor; alpha-1/beta-2/gamma-2 (Homo sapiens). In words: (§3) Direct activation of Gamma-aminobutyric acid A receptor in the absence of GABA. It counts as functional. In short, it runs like this: as §2
Data set [9] concerns the target T2, GABA-A receptor; alpha-1/beta-2/gamma-2 (Homo sapiens, UniProt P14867+P18507+P47870).
T2 sequence (P14867 whole entry): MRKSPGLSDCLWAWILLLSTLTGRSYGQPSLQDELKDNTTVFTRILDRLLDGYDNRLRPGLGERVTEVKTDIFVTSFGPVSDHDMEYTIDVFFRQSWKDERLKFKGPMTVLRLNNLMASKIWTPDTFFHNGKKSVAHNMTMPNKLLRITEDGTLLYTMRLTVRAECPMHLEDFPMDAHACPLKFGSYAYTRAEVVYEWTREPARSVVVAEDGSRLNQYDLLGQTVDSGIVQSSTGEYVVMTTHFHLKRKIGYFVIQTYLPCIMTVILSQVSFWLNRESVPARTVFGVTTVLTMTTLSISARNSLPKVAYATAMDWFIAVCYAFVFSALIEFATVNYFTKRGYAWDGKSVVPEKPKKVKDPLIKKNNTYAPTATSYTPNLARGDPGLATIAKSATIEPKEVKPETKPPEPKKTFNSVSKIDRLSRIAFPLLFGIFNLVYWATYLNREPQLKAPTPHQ
T2 sequence (P47870 whole entry): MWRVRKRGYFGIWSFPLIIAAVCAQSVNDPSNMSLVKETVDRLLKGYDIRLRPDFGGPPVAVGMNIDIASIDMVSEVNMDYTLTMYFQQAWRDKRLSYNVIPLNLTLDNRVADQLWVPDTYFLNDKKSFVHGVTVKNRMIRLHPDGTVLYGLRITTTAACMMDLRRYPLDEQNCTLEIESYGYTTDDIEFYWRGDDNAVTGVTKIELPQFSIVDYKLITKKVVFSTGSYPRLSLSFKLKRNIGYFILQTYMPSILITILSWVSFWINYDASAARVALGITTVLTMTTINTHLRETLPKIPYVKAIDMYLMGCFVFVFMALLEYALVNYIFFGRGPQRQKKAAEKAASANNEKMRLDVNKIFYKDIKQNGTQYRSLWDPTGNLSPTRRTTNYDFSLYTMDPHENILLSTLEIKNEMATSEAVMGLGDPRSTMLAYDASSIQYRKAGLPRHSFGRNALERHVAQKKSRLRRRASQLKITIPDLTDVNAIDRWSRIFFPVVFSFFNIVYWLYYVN
T2 sequence (P18507 whole entry): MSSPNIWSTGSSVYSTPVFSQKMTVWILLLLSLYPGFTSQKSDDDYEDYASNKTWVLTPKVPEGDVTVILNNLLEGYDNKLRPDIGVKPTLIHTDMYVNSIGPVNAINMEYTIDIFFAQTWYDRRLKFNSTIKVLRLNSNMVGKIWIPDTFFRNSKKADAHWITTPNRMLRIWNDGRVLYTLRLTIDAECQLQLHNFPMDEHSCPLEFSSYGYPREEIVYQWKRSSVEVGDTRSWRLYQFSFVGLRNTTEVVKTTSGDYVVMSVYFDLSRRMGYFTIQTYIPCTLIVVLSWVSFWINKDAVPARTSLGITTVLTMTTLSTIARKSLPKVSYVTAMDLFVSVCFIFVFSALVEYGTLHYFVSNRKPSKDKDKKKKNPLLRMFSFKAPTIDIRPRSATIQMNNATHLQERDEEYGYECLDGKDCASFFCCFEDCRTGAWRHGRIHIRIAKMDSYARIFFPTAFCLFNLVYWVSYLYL
In words: Enhancement of currents elicited by GABA at EC5 (6-12 uM). It counts as functional.

The target in data set [10] is T3, Acetylcholine receptor (Torpedo californica, UniProt P02710+P02712+P02714+P02718). In words: (§4) Inhibition of currents when compound wascoapplied with acetylcholine to recombinant Torpedo nAcChoR (from 6 oocytes). Format: cell-based, Oocyte. In short, it runs like this: as §1
For data set [11], the target named is T1, GABA-A receptor; alpha-1/beta-2/gamma-2 (Homo sapiens). Briefly: Maximum levels of enhancement of currents from alpha-1-beta-2-gamma-2L-subunit of GABA receptor elicited by low concentrations of GABA. Format: functional.
Data set [12] addresses GABA-A receptor; anion channel. Briefly: Inhibition of [35S]TBPS binding to rat brain membranes. Format: cell membranes, Membrane.
Data set [13] has as its target T1, GABA-A receptor; alpha-1/beta-2/gamma-2 (Homo sapiens). In words: Maximum activation of Gamma-aminobutyric acid A receptor in the absence of GABA compared to GABA response. Format: functional. A digest of the protocol: as §2
Data set [14] concerns the target T2, GABA-A receptor; alpha-1/beta-2/gamma-2. The description is as §3. Format: functional.
Data set [15] shares this target. Briefly: Ability to enhance currents from alpha-1-beta-2-gamma-2L-subunit of GABA receptor elicited by low concentrations of GABA. Format: functional.
Data set [16] shares this target. Briefly: Inhibition of currents elicited by GABA at EC5 (6-12 uM). Format: functional.
Data set [17] can be described thus: Anesthetic potency, Concentration for loss of righting reflexes (LORR) in Xenopus tadpoles. It counts as functional, frog. A digest of the protocol: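 Pre-limb bud Xenopus tadpoles (1.5–2 cm), groups of 5–10 in oxygenated 5 mM Tris-HCl pH 7.4, low light; drug from buffer or ethanol stock (final ethanol ≤5 mM). Tipped at 30–40 min; no righting within 5 s = LORR. Pooled groups of 10–20; quantal curves by Waud method; SD reported.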

Data set [18] has as its target T4, GABA-A receptor; anion channel (Rattus norvegicus) (UniProt O09028+P15431+P18506+P18508+P19969+P20236+P23574+P23576+P28471+P28473+P30191+P62813+P63079+P63138+Q91ZM7+Q9ES14). In words: Inhibition of [35S]TBPS binding to rat brain membranes at 100 uM (Range = 80-90%). It counts as cell membranes. To be noted: Membrane.
The target in data set [19] is T1, GABA-A receptor; alpha-1/beta-2/gamma-2 (Homo sapiens). Briefly: Maximum activation of Gamma-aminobutyric acid A receptor compared to maximal control GABA current at >320 uM. Format: functional.
Data set [20] concerns the target T4, GABA-A receptor; anion channel (Rattus norvegicus). In words: Inhibition of [35S]TBPS binding to rat brain membranes at 100 uM. It counts as cell membranes. Conditions: Membrane.
Data set [21] concerns the target T3, Acetylcholine receptor. Described as §4. It counts as functional, cell-based, Oocyte. In short, it runs like this:
as §1

Data set [22] relates to Torpedo. In words: Concentration that reduced photoincorporation of [3H]azietomidate into the alpha and beta subunits of the nAcChoR in membranes of Torpedo electric organ. Format: functional. A digest of the protocol: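 Torpedo californica nAChR-rich membranes, 2 mg/mL in Torpedo saline pH 7.0 with 1 mM oxidized glutathione, with 0.9 μM [3H]azietomidate, ± 300 μM carbamylcholine, ± R-etomidate; irradiated at 4 °C, 6 min at 254 nm or 25 min at 365 nm; 8% SDS-PAGE, fluorography, excised bands counted by scintillation.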

T3 sequence (P02710 whole entry): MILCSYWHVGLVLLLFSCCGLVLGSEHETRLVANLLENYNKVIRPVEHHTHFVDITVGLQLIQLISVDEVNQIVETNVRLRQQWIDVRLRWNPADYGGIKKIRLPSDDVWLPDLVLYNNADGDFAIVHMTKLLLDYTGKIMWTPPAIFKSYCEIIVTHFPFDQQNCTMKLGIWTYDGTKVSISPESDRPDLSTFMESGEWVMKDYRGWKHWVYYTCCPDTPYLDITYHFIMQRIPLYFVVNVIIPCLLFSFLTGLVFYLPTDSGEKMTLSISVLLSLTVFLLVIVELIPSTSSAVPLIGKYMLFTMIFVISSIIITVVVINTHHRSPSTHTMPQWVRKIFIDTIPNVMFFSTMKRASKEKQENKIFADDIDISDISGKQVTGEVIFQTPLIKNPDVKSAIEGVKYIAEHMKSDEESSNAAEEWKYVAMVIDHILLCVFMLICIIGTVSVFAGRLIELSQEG
T3 sequence (P02712 whole entry): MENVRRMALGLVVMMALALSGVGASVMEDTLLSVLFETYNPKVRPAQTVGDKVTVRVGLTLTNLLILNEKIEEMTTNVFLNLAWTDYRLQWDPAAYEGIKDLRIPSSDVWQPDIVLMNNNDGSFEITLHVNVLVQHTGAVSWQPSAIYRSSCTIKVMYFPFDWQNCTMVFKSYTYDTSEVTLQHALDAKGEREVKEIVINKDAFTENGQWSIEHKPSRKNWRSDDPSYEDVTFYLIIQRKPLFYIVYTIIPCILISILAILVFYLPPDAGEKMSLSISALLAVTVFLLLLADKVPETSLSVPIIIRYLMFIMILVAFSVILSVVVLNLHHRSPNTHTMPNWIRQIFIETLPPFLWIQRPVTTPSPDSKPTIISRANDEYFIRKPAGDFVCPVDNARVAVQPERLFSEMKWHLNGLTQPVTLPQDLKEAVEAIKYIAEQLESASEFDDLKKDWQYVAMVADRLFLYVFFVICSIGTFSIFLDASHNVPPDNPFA
T3 sequence (P02718 whole entry): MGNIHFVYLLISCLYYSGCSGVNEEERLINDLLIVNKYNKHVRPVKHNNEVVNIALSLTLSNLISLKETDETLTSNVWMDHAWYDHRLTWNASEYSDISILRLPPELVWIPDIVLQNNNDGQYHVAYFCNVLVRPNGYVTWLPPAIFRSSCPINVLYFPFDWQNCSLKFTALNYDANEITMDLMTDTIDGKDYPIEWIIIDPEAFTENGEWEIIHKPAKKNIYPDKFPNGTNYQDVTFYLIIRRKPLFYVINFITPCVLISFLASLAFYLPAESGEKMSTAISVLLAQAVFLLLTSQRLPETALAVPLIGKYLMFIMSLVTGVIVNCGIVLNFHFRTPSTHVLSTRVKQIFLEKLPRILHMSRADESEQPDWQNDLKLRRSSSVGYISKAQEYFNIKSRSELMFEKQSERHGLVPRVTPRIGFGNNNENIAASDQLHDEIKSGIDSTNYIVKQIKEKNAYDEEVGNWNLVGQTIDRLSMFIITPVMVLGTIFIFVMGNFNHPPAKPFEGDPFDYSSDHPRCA
T3 sequence (P02714 whole entry): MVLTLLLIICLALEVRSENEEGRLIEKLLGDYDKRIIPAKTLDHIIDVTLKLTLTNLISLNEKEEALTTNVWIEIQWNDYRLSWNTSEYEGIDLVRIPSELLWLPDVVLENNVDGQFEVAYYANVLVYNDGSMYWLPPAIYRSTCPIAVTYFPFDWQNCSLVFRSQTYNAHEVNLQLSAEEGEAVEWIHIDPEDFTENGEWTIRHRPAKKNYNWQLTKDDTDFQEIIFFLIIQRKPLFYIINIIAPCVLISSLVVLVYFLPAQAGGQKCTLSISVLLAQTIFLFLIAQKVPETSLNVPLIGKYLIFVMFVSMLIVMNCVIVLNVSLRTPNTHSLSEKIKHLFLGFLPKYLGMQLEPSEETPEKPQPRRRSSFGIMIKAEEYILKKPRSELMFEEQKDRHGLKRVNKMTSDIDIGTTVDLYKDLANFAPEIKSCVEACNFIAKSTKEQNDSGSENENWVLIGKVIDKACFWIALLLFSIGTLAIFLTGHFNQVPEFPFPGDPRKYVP
Nicotinic acetylcholine receptor alpha1/beta1/gamma/delta, sequence (P04756 whole entry): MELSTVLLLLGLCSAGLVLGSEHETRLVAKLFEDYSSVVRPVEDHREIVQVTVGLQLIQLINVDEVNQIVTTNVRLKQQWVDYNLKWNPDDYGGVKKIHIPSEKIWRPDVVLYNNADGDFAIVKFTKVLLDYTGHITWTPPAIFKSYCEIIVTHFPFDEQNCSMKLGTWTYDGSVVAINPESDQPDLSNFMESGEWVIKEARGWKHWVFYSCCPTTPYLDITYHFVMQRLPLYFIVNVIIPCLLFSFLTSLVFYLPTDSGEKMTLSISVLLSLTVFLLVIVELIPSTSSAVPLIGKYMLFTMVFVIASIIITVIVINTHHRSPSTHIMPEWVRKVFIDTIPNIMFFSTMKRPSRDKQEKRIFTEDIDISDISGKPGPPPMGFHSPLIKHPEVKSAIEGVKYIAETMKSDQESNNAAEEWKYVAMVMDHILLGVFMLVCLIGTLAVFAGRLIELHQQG
Nicotinic acetylcholine receptor alpha1/beta1/gamma/delta, sequence (P09690 whole entry): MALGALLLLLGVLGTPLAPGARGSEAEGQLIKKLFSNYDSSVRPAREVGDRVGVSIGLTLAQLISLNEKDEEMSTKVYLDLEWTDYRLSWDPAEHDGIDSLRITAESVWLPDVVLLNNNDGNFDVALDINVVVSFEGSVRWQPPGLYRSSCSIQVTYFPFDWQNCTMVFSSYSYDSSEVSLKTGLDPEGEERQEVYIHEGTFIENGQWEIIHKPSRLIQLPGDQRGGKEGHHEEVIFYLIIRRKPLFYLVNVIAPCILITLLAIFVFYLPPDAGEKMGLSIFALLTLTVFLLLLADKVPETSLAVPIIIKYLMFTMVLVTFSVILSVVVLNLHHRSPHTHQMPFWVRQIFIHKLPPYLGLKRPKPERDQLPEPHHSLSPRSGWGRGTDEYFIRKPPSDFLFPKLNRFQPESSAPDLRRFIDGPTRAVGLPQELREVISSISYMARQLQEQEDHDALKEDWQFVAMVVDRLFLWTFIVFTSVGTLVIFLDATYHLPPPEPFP
Nicotinic acetylcholine receptor alpha1/beta1/gamma/delta, sequence (P02716 whole entry): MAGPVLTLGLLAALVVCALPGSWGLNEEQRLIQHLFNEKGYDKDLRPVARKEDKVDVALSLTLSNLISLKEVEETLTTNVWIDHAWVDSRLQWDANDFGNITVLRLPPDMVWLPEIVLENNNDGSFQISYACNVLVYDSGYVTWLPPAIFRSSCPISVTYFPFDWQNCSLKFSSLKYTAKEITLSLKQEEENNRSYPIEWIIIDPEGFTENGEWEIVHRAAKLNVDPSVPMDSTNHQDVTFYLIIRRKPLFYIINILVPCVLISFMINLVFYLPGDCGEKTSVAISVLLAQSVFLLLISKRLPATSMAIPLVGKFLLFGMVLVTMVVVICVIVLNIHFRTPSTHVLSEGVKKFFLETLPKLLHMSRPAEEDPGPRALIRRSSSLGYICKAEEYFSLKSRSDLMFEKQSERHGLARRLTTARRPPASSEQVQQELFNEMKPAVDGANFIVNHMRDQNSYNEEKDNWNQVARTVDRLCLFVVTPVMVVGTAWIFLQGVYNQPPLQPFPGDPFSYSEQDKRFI
Nicotinic acetylcholine receptor alpha1/beta1/gamma/delta, sequence (P04760 whole entry): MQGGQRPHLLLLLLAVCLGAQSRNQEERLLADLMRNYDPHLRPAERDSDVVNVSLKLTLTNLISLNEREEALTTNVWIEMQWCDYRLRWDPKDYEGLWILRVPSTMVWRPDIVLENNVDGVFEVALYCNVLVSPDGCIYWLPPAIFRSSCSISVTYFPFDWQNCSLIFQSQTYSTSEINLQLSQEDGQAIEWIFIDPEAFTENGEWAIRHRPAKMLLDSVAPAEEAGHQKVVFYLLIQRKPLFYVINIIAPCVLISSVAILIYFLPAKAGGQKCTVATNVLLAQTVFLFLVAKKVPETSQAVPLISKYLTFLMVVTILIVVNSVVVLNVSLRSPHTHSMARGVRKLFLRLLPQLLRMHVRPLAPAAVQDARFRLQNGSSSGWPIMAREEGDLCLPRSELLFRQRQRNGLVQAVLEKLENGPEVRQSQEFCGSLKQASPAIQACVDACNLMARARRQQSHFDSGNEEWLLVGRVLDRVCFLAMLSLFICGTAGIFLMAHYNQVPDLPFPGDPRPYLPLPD

Take `CC(c1ccccc1)n1cncc1C(=O)OCCC1(C)N=N1` (stereo unspecified) [AZIETOMIDATE]: the solubility in data set [1] was 540 µM (≈ 161 µg/mL). In [2], the IC50 is 25 µM. The molecule also displayed a Partition coefficient in data set [3] of 3600.

For the molecule `CCOC(=O)c1cncn1[C@@H](C)c1ccccc1` [S-ETOMIDATE], in data set [4], the Emax was 2.9%. Besides, the nH in data set [5] is 1.9. Moreover, in [6], the Max response worked out at 110%. In [7], this molecule came in with an EC50 of 57 µM. The same molecule yielded a Concentration in [8] of 100 µM.

Turning to `C[C@H](c1ccccc1)n1cncc1C(=O)OCCC1(C)N=N1`, the EC50 worked out at 2 µM in [9], 37 µM in [14], 1.2 µM in data set [15] and 2.2 µM in [17]. Further, the IC50 in data set [10] is 23 µM; in data set [12], 4.9 µM; in [16], 104 µM. Besides, the values for the Emax in data set [11] and in [13] were 127% and 14%, respectively. Further, the nH in data set [5] came out at 1.5. Also, the Max response in data set [6] was determined as 94%. This molecule showed an inhibition in data set [18] of under 90%.

Turning to `C[C@@H](c1ccccc1)n1cncc1C(=O)OCCC1(C)N=N1`, the EC50 stood at 20 µM in data set [9] and 14 µM in [17]. The nH in data set [5] came to 1.6. The same molecule displayed an IC50 in [16] of 66.3 µM. The molecule also had a maximal response (Emax) in data set [19] of 0.5%. The same molecule returned an inhibition in data set [20] of 60%. In data set [6], the Max response was determined as 94%.

Consider `CCOC(=O)c1cncn1[C@H](C)c1ccccc1` [ETOMIDATE], for which the Emax in data set [11] is 127%; in [13], 18%. Moreover, in data set [5], the nH came to 1.2. The results for the IC50 in [2] and in [21] were 50 µM and 41 µM, respectively. The Max response in data set [6] worked out at 110%. For the same molecule, the EC50 in data set [7] came out at 3.4 µM; in data set [17], 2.3 µM. This molecule displayed a Concentration in data set [22] of 300 µM.
